Experimental data reported in PubChem BioAssay AID624393 (The Scripps Research Institute Molecular Screening Center, 2012).
Where “and” joins values, the source holds several entries; their conditions need not be identical. Identical values can stand only once.

Target: Induced myeloid leukemia cell differentiation protein Mcl-1 (Homo sapiens) (UniProt Q07820)
Test: MCL1 binding to BIM-BH3 peptide, inhibitors, late-stage follow-up, biochemical, fluorescence polarization, assay provider data, probe compound (AID 624393)
Conditions: GST-MCL1 / FITC-Bim BH3 peptide
Procedure, shortened: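 Material: E. coli-expressed GST-MCL1 fusion protein with FITC-labelled Bim BH3 peptide. Buffer or medium: PBS with 0.001% Brij. Detection: fluorescence polarization (mP). Evaluation: IC50 at 50% level of fitted percent-inhibition curve. Schedule: 20 min compound exposure with protein and peptide, room temperature. Reagent: 4 nM FITC-Bim BH3 peptide.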

Sequence of Induced myeloid leukemia cell differentiation protein Mcl-1 (Homo sapiens) (Q07820 whole entry, looked up): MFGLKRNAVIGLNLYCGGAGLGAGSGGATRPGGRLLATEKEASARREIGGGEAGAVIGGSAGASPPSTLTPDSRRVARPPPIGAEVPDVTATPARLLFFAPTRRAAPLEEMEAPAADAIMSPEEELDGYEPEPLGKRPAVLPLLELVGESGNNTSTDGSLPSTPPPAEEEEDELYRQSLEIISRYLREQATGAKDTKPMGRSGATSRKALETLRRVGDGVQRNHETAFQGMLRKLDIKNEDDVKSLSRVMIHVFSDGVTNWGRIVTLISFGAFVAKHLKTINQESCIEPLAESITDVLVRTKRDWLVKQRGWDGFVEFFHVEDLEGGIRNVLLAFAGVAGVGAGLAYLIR

CCN1CCN(C(c2ccc(C(F)(F)F)cc2)c2ccc3cccnc3c2O)CC1 (stereo unspecified)
IC50: 250 nM and 310 nM
